{
  "source": "PubChem BioAssay AID488885",
  "about": "(Broad Institute, 2010)",
  "key": {"[1]": {"tested_on": "HMC1-8 (Mcl1-dependent) caspase activation, CaspaseGlo luminescence, 4 h", "assay": "caspase activation in Mcl1-dependent HMC1-8 cells, dose response, selectivity assay for A1 inhibitor project, cell-based, CaspaseGlo luminescence, dry powder (AID 488885)", "how_it_was_run": "(§1)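 Test system: HMC 1-8, a low-A1-expressing human cancer cell line / Quantity: 2500 cells/well / Medium: RPMI-1640, 10% FBS / Schedule: 4 h compound at 37 °C, 1 h reagent at room temperature / Measured by: luminescence with CaspaseGlo reagent / Measure: caspase activation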"}, "[2]": {"assay": "caspase activation in Mcl1-dependent HMC1-8 cells, dose response, selectivity assay for A1 inhibitor project, cell-based, CaspaseGlo luminescence, dry powder (AID 488885)", "conditions": "HMC1-8 (Mcl1-dependent) caspase activation, CaspaseGlo luminescence, 4 h; at 150 µM (top of the series)", "how_it_was_run": "as §1"}},
  "note": "Inconclusive results are not listed. Calls of active or inactive are those of the source.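 Rule for the calls: active = compounds raising caspase signal whose fitted half-max concentration is within ten times the top valid dose; inconclusive = flat curve with moderate caspase rise, or unreliable fit; inactive = flat near zero, too weak, or opposite direction.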",
  "data": [
    {"smiles": "CC(C)(C)n1nc(-c2ccc(Cl)cc2)c2c(N)ncnc21", "values": [
      {"measurement": "AC50", "setting": "[1]", "value": 44.9, "unit": "µM"}
    ]},
    {"smiles": "COc1cc(/C=C(/C#N)c2nc3ccccc3[nH]2)ccc1OCC(=O)Nc1ccccc1C(C)C", "values": [
      {"measurement": "caspase activation", "setting": "[2]", "value": "13.5% (inactive)"}
    ]},
    {"smiles": "O=C(Oc1cccc(/C=N/Nc2nc(Nc3ccccc3)nc(N3CCOCC3)n2)c1)c1ccco1", "values": [
      {"measurement": "caspase activation", "setting": "[2]", "value": "3.81% (inactive)"}
    ]},
    {"smiles": "CC(=O)OC(C)(C)/C=C/C(=O)[C@](C)(O)C1[C@H](O)C[C@@]2(C)C3CC=C4C(C[C@H](O)C(=O)C4(C)C)[C@]3(C)C(=O)C[C@]12C", "note": "(stereo not given in full)", "values": [
      {"measurement": "caspase activation", "setting": "[2]", "value": "17.2% (inactive)"}
    ]},
    {"smiles": "O=C(CCl)N=c1sccn1Cc1ccccc1Cl", "values": [
      {"measurement": "caspase activation", "setting": "[2]", "value": "-18.4% (inactive)"}
    ]},
    {"smiles": "C/C1=C/C(=O)O[C@@H]2C[C@@H](CC[C@H](C)/C=C\\CC1)O[C@@](O)(C1CSC(=O)N1)C2", "note": "(stereo not given in full)", "values": [
      {"measurement": "caspase activation", "setting": "[2]", "value": "3.84% (inactive)"}
    ]},
    {"smiles": "C=C1[C@@H](C)[C@H]2[C@H](Cc3ccccc3)NC(=O)[C@]23OC(=O)/C=C\\[C@H](O)CCC[C@@H](C)C/C=C/[C@H]3[C@@H]1O", "values": [
      {"measurement": "caspase activation", "setting": "[2]", "value": "4.5% (inactive)"}
    ]},
    {"smiles": "Cc1ccc(Sc2c([N+](=O)[O-])c(=O)n(C)c3ccccc23)cc1", "values": [
      {"measurement": "caspase activation", "setting": "[2]", "value": "-9.5% (inactive)"}
    ]},
    {"smiles": "Cn1c(=NC(=O)CCl)sc2ccccc21", "values": [
      {"measurement": "caspase activation", "setting": "[2]", "value": "-4.38% (inactive)"}
    ]},
    {"smiles": "C=C1[C@@H](C)[C@H]2[C@H](Cc3ccccc3)NC(=O)[C@]23[C@H](OC(C)=O)/C=C/[C@](C)(O)C(=O)[C@@H](C)C/C=C/[C@H]3[C@@H]1O", "values": [
      {"measurement": "caspase activation", "setting": "[2]", "value": "-0.0184% (inactive)"}
    ]}
  ]
}
